# Hits are enriched below; roughly 11% of the tested compounds scored in any of these assays.
# Diaph inh CS – inhibits diaphorase or chemically oxidizes, flagging diaphorase assay artifacts; diaphorase resazurin-to-resorufin fluorescence, NADH, 16 min; bacterial (C. kluyveri) enzyme, not human; inhibition, % at 20 µM; 0.69% of 190,000 active; AID 1217;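 active means primary screen inhibition at 20 µM above a set limit, cut at about 50% in these data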
#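 System: Diaphorase enzyme from Clostridium kluyveri | Amount: Enzyme working solution with 0.14 U/mL diaphorase | Benchmarks: No-NADH positive control and DMSO neutral control | Signal: Fluorescence of resorufin formed from resazurin, Ex 544/Em 590 nm | Schedule: 16-min room-temperature incubation before reading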
# WT yeast gro inh – growth inhibition of WT yeast, mitochondrial fusion screen; mitochondrial fusion phenotypic screen, WT strain; inhibition, % at 10 µM; 2.1% of 190,000 active; AID 1362; in the data active means inhibition above about 58%; tested in S. cerevisiae
# Diaph act CS – diaphorase activation or chemical reduction counter-screen; AID 1229; activation factor at 20 µM; Diaphorase/resazurin coupled assay, resorufin fluorescence, 16 min; stronger effect = higher value; 1 = vehicle wells, 0 = NADH-free wells; 0.005% of 190,000 active;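 active means diaphorase activity raised at least twofold by the compound at 20 µM; inactive means activation factor below 2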
#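 System – purified diaphorase enzyme from Clostridium kluyveri · Input – enzyme 0.07 U/mL final · Also added – final NADH 0.114 mM, resazurin 0.1 mM · Measured by – fluorescence of resorufin, 544 nm excitation, 590 nm emission · Timing – 16 min enzyme reaction, ambient temperature · Measure – resorufin increase flagging diaphorase activators or reducers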
# L major viab – Leishmania major promastigote growth inhibition; Leishmania major promastigotes, resazurin fluorescence viability; inhibition, % at 10 µM; 9% of 200,000 active; AID 1063;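 further: promastigotes grown with compound for 44 hours at 28 °C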
# G6PDH CS – inhibits Leuconostoc G6PDH, flagging false hits in G6PDH-based assays. Purified L. mesenteroides G6PDH, diaphorase/resazurin coupled fluorescence, 45 min. inhibition, % at 5 µM. 0.12% of 200,000 active. AID 1020
# A number is an active result; - = inactive; . = not tested or not shown. Unless noted, no stated cut-off is given here; in the data, active means inhibition above about 50%; inactive means the rest.
SMILES,Diaph inh CS,WT yeast gro inh,Diaph act CS,L major viab,G6PDH CS
Cc1ccc(Nc2nc(Cl)nc(N(C)C#N)n2)cc1,-,-,-,97.2,-
O=C(COC(=O)c1c2c(nc3ccccc13)CCCCC2)c1ccc(Cl)s1,-,-,-,62,-
CCOC(=O)CSc1nc2c(sc3ccc([N+](=O)[O-])cc32)c(=O)n1Cc1ccco1,-,-,-,-,-
Cc1ccc(CNC(=O)COc2ccccc2-c2ccccc2)cc1,-,-,-,70,-
CCNc1nc(NCC)nc(SCCOC(=O)Nc2ccc(Cl)cc2Cl)n1,-,-,-,-,-
Clc1ccccc1-c1ccc(CN2CCN(c3ccccc3)CC2)o1,-,65.8,-,-,-
Cc1cc(NCc2ccccc2)nc(-c2ccccc2O)n1,-,62,-,-,-
O=C(CN1CCCc2ccccc21)NC(=O)NC1CCCCC1,-,-,-,-,-
Cc1cc(C)c2nc(N3CCC(C(=O)NCCCN4CC(C)CC(C)C4)CC3)sc2c1 (centres undefined),-,69.0,-,98.6,-
COc1ccc(S(=O)(=O)N(Cc2ccccc2)c2ccccc2C(=O)Nc2ccccc2C(=O)NCc2ccco2)cc1,-,-,-,66,-
O=C(Nc1ccc(Br)cc1)c1ccc(N2C(=O)C3CC=C(Cl)CC3C2=O)cc1 (centres undefined),-,-,-,-,-
N#Cc1c(-c2ccccc2)[nH]c(=S)[nH]c1=O,51,-,-,-,-
C[n+]1ccc(/C=C/c2ccc(Br)cc2)cc1,-,-,-,86,-
O=[N+]([O-])c1ccc(/C=N/NS(=O)(=O)c2ccc(Cl)cc2)o1,-,-,-,53,-
CC(C)OC(=O)/C(C#N)=C/c1c[nH]c2ccccc12,-,-,-,-,-
Cc1cc(/C=N\NC(=O)CC(=O)NC2CCCCC2)c(C)n1-c1ccc(Cl)c(Cl)c1,-,-,-,-,-
Cc1ccc(-c2c[n+](Cc3ccc(Cl)c(Cl)c3)c3n2CCC3)cc1,-,-,-,100,-
CC1=C(C(=O)Nc2cccc(F)c2)C(c2ccsc2)C2=C(CC(C)(C)CC2=O)N1 (centres undefined),-,-,-,-,-
CCCCCc1c(O)nc(SCC(=O)O)[nH]c1=O,.,.,.,-,.
O=C(Nc1nnc(CSCc2ccccc2F)s1)c1cccc([N+](=O)[O-])c1,-,-,-,95,-
Cc1ccc(S(=O)(=O)N2CCN(c3ccnc4cc(Cl)ccc34)CC2)cc1,-,65.5,-,-,-
Cc1c(C(=O)Nc2ccccc2)cn2c(nc3ccccc32)c1C#N,-,-,-,-,-
Cc1cccc(OCC(=O)N2CCC(N3CCCCCC3)CC2)c1,-,-,-,92,-
C/C(=N\N(c1ccccc1)c1ccccc1)c1ccco1,-,-,-,-,-
COc1ccc(CCn2c(C)cc(C(=O)CSc3nc(N)cc(=O)[nH]3)c2C)cc1,-,-,-,-,-
SMILES,Diaph inh CS,WT yeast gro inh,Diaph act CS,L major viab,G6PDH CS
CN1CCN(C(=O)CSc2nc(-c3cccs3)cc(-c3cccs3)c2C#N)CC1,-,-,-,66.2,-
O=C(/C=C/c1ccc(Cl)cc1)NCCSc1ccccc1,-,-,-,-,-
COc1ccc(C(=O)N/N=C(\c2ccccc2)c2ccccn2)cc1,-,68.0,-,99.6,-
CCOc1ccc(NC(C)C(=O)N/N=C/c2ccc([N+](=O)[O-])cc2)cc1 (centres undefined),-,-,-,-,-
CCOc1cc(C2NC(=O)NC(c3ccccc3)=C2C(=O)c2ccccc2)c(Br)cc1OCC(=O)O (centres undefined),-,-,-,-,-
Cn1c(=O)c2ncn(CC(=O)N/N=C/c3ccco3)c2n(C)c1=O,-,-,-,-,-
O=C(NCCCN1CCOCC1)c1csc2c1CCCC2,-,-,-,85,-
COCCN(C(=O)Nc1ccccc1)C(C)c1cccnc1 (centres undefined),-,-,-,-,-
Cc1ccc(NC(=O)NC2CCCN2S(=O)(=O)c2ccc(Cl)cc2)cc1 (centres undefined),-,-,-,62.4,-
COc1ccccc1/C=C(/C(=O)OCC(=O)N(C)Cc1ccccc1)c1ccccc1,-,-,-,-,-
CCn1cc(C(=S)N2CCC(C(N)=O)CC2)c2ccccc21,-,-,-,-,-
Cc1cccc(CC(=O)N2CCC(N3CCC(C(=O)N4CCOCC4)CC3)CC2)c1,55,-,-,-,-
CC(C)(C)c1ccccc1OCCCCCn1ccnc1,-,-,-,95,-
Cn1c(O)c(N=NC(=O)Cn2ccc(C(F)(F)F)n2)c2ccccc21,-,-,-,58,-
Cc1cc(N2CCN(S(=O)(=O)c3ccc(Cl)c(Cl)c3)CC2)c2ccccc2n1,-,68.9,-,74.4,-
COc1cc(OC)c(OC)cc1CN1CCN(Cc2ccc(SC)cc2)CC1,-,-,-,95,-
COC(=O)C1=C(C)NC2=C(C(=O)CC(C)(C)C2)C1c1cn(Cc2ccc(Br)cc2)nc1-c1ccccc1 (centres undefined),-,70,-,99,-
CCOC(=O)C1=C(C)NC(C)=C(C(=O)OCC)C1C,-,-,-,-,-
Cc1ccccc1Nc1nc(N)nc(COC(=O)c2ccc(S(=O)(=O)N(C)C)cc2)n1,-,-,-,67,-
COc1ccc(/C=N/n2c(-c3n[nH]c4c3CCC4)n[nH]c2=S)cc1OC,63,-,-,-,-
CC(=O)C1=C(C)Nc2ncnn2C1c1ccccc1OCc1ccccc1 (centres undefined),-,-,-,61,-
Cc1cccc(NC(=S)N=Nc2c(O)[nH]c3ccccc23)c1,-,59,-,97,-
CCOC(=O)C1(CCOc2ccccc2)CCN(Cc2cnc(C)[nH]2)CC1,-,-,-,-,-
Cc1ccc(CN2CCN(C/C(Cl)=C/c3ccccc3)CC2CCO)o1 (centres undefined),-,-,-,78,-
CC1(C)CCCN(C(=O)c2ccc3c(c2NCCO)C(=O)c2ccccc2C3=O)C1,-,-,-,100,-
SMILES,Diaph inh CS,WT yeast gro inh,Diaph act CS,L major viab,G6PDH CS
COc1ccccc1N(CC(O)COc1c(C)cc(C)cc1C)S(=O)(=O)c1ccccc1 (centres undefined),-,61,-,-,-
CN1/C(=C\C(=O)c2cccnc2)C(C)(C)c2ccccc21,-,-,-,-,-
CCOc1ccc(C(F)(F)F)cc1NC(=O)COc1ccc(C(F)(F)F)cc1[N+](=O)[O-],-,-,-,-,-
O=C(NCc1cccnc1)/C(=C/c1ccc(-c2cccc(C(F)(F)F)c2)o1)NC(=O)c1ccccc1,-,-,-,84,-
CC(C)N(C(=O)Cn1cnc2cc([N+](=O)[O-])ccc2c1=O)C(C)C,-,-,-,-,-
CC(C)Cc1nnc(NC(=O)Cc2ccc([N+](=O)[O-])cc2)s1,-,-,-,-,-
Oc1cc(Cc2ccccc2)cnc1CN1CCCCC1,-,-,-,-,-
COc1ccc(N(CC(=O)N2CCCC(C)C2)S(=O)(=O)c2c(C)nn(C)c2C)cc1 (centres undefined),-,-,-,-,-
